# pEC50: −log10 of the molar value. Bridge positions count the residues as written; N and C are the ends. Square brackets hold non-standard residues; d marks the D form. Peptide text beside a SMILES is read from it. * marks the point of attachment. Ala(2-furyl) = N[C@@H](Cc1ccco1)C(=O)O; Ala(cPent) = N[C@@H](CC1CCCC1)C(=O)O; Orn(iPr) = CC(C)NCCC[C@H](N)C(=O)O; 2Thi = N[C@@H](Cc1cccs1)C(=O)O; 3Thi = N[C@@H](Cc1ccsc1)C(=O)O; Orn = NCCC[C@H](N)C(=O)O; Dab = NCC[C@H](N)C(=O)O; Ac4c = NC1(C(=O)O)CCC1; NHiBu = CC(C)CN*; X2 = CC(O)CN*; NHOH = ON*
# Columns and labels:
# [1] = molecular target: T1, Vasopressin V1b receptor (Homo sapiens, UniProt P47901); experiment: Agonist activity at recombinant human vasopressin V1b receptor expressed in Flp-In-293 cells by luciferase reporter gene assay; type: functional, cell-based; conditions: read-out: EC50
# T1 sequence (P47901 whole entry): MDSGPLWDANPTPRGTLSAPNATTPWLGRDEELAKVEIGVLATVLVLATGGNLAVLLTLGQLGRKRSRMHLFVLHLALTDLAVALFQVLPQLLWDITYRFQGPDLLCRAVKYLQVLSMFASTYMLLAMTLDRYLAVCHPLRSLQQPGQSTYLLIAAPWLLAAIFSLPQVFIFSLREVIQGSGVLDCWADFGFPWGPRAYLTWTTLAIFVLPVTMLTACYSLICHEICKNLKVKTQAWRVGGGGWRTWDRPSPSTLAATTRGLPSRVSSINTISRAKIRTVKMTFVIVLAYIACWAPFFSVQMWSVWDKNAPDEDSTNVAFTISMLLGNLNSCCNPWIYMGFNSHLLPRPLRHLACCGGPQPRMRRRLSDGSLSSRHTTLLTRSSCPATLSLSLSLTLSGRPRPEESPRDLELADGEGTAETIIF
# In short: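 Reporter gene assays in HEK293 cells transiently cotransfected with V1a (human or rat) or human V2 receptor vector plus NFAT-luciferase (V1a) or CRE-luciferase (V2) reporter; V1b in Flp-In-293 stably expressing receptor, OT in CHO-K1 stably expressing receptor, both transiently transfected with NFAT-luciferase. Two days post-transfection, peptides added for 5 h at 37 °C, lysis with luciferin, luminescence read.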
# [2] = molecular target: T2, Vasopressin V2 receptor (Homo sapiens, UniProt P30518); experiment: Partial agonist activity at recombinant human vasopressin V2 receptor expressed in HEK293 cells by luciferase reporter gene assay; type: functional, cell-based
# In short: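 Same luciferase reporter systems (OT in stable CHO-K1, V1b in stable Flp-In-293, each with transient NFAT-luciferase; V1a in HEK293 with NFAT-luciferase, V2 in HEK293 with CRE-luciferase). Peptides added for 5 h at 37 °C two days post-transfection, luminescence read. Partial agonism means efficacy <70%.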
# [3] = molecular target: Vasopressin V1a receptor (Homo sapiens, UniProt P37288); experiment: Agonist activity at recombinant human vasopressin V1a receptor expressed in HEK293 cells by luciferase reporter gene assay; type: functional, cell-based; conditions: read-out: EC50
# [4] = molecular target: T2, Vasopressin V2 receptor; experiment: Agonist activity at recombinant human vasopressin V2 receptor expressed in HEK293 cells by luciferase reporter gene assay; type: functional, cell-based; conditions: for pEC50: read-out: EC50; for EC50: read-out: pEC50 (converted)
# [5] = molecular target: T3, Oxytocin receptor (Homo sapiens, UniProt P30559); experiment: Agonist activity at human OT receptor expressed in CHO-K1 cells by luciferase reporter gene assay; type: functional, cell-based; conditions: for pEC50: read-out: EC50; for EC50: read-out: pEC50 (converted)
# T3 sequence (P30559 whole entry): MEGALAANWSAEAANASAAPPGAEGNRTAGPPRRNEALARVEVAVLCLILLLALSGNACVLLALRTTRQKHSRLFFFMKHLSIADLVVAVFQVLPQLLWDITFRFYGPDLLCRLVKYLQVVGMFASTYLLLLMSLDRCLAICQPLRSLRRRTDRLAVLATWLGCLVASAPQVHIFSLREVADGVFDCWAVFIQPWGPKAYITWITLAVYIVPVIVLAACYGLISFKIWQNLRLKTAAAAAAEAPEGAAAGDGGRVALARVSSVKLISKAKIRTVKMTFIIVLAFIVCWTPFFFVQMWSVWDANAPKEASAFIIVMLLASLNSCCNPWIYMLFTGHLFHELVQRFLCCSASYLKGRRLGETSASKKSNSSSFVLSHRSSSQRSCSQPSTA
# [6] = species on record: Homo sapiens; experiment: Selectivity ratio of EC50 for human oxytocin receptor to EC50 for human vasopressin V1a receptor
# [7] = species on record: Homo sapiens; experiment: Selectivity ratio of EC50 for human vasopressin V1b receptor to EC50 for human vasopressin V1a receptor
# [8] = molecular target: Vasopressin V1a/V2 (Homo sapiens) (UniProt P30518+P37288); experiment: Selectivity ratio of EC50 for human vasopressin V2 receptor to EC50 for human vasopressin V1a receptor
# [9] = molecular target: Vasopressin V1a receptor (Rattus norvegicus, UniProt P30560); experiment: Agonist activity at recombinant rat vasopressin V1a receptor expressed in HEK293 cells by luciferase reporter gene assay; type: functional, cell-based; conditions: for pEC50: read-out: EC50
# Chain of Vasopressin V1a receptor (Rattus norvegicus, UniProt P30560) (P30560 whole entry): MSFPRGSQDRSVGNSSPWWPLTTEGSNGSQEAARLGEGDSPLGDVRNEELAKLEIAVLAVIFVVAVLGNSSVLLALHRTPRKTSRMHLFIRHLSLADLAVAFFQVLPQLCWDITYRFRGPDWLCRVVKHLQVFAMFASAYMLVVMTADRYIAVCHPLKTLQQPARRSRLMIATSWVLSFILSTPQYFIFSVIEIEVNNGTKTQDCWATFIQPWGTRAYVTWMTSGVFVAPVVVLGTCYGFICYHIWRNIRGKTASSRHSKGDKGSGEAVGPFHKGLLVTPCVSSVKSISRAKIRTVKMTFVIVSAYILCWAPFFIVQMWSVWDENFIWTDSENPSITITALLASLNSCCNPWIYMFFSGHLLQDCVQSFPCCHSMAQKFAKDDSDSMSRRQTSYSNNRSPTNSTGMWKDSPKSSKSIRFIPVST
# Chain of Vasopressin V1a receptor (Homo sapiens, UniProt P37288) (P37288 whole entry): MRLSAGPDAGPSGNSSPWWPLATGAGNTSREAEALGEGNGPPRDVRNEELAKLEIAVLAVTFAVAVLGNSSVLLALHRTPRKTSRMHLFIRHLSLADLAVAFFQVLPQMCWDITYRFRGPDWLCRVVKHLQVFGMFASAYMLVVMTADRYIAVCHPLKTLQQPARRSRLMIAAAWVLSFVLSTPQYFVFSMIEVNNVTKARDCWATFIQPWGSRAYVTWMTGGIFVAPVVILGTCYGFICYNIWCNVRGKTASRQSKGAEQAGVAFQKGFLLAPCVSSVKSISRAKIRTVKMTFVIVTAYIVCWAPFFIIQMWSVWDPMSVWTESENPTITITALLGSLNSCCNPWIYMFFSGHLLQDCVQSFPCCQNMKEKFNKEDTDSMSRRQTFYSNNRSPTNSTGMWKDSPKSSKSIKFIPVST
# T2 sequence (P30518 whole entry): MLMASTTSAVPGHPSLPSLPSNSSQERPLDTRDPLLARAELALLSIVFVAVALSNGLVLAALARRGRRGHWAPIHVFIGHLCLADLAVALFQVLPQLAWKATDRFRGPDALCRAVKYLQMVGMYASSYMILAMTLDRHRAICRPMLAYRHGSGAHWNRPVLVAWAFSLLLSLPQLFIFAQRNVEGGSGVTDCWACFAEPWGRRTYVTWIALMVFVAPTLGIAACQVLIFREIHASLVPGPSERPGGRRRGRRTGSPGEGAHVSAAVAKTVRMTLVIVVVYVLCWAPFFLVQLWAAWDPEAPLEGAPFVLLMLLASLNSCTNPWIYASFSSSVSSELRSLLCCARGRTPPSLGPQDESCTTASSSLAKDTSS
# Chain of Vasopressin V1a/V2 (Homo sapiens) (P30518 whole entry, looked up): as the sequence (P30518 whole entry) above
# Chain of Vasopressin V1a/V2 (Homo sapiens) (P37288 whole entry, looked up): as the sequence (P37288 whole entry) above
Structure (SMILES),pEC50 [1],Efficacy [2] [%],pEC50 [3],pEC50 [4],pEC50 ([5]; cho-k1),EC50 [5] [nM],Ratio EC50 [6],Ratio EC50 [7],Ratio EC50 [8],pEC50 [9],pEC50 ([4]; hek293),EC50 [4] [nM],pEC50 [5],EC50 ([9]; read-out: pEC50 (converted)) [nM]
CC[C@H](C)[C@@H]1NC(=O)[C@H](Cc2ccccc2)NC(=O)[C@@H](N)CSSC[C@@H](C(=O)N2CCC[C@H]2C(=O)N[C@@H](CCCN)C(=O)NCC(N)=O)NC(=O)[C@H](CC(N)=O)NC(=O)[C@H](CCC(=O)NCC(C)C)NC1=O (H-CFIE(NHiBu)NCP[Orn]G-NH2; disulfide 1-6),6.82,< 70,7.68,5.52,< 5.00,> 10000,> 470,7.1,140,–,–,–,–,–
CC[C@H](C)[C@@H]1NC(=O)[C@H](Cc2ccccc2)NC(=O)[C@@H](N)CSSC[C@@H](C(=O)N2CCC[C@H]2C(=O)N[C@@H](CCCN)C(=O)NCC(N)=O)NC(=O)[C@H](CC(N)=O)NC(=O)[C@H](CCC(N)=O)NC1=O (H-CFIQNCP[Orn]G-NH2; disulfide 1-6),7.60,–,–,6.81,< 5.00,> 10000,–,–,–,9.92,–,–,–,–
CC[C@H](C)[C@@H]1NC(=O)[C@H](Cc2ccccc2)NC(=O)[C@@H](N)CSSC[C@@H](C(=O)N2CCC[C@H]2C(=O)N[C@@H](CCN)C(=O)NCC(N)=O)NC(=O)[C@H](CC(N)=O)NC(=O)[C@H](CC(=O)NC)NC1=O (H-CFID(NHMe)NCP[Dab]G-NH2; disulfide 1-6),8.06,< 70,8.41,5.28,< 5.00,> 10000,> 2500,2.2,1300,–,–,–,–,–
CC[C@H](C)[C@@H]1NC(=O)C2(CCC2)NC(=O)[C@@H](N)CSSC[C@@H](C(=O)N2CCC[C@H]2C(=O)N[C@@H](CCN)C(=O)NCC(N)=O)NC(=O)[C@H](CC(N)=O)NC(=O)[C@H](CC(N)=O)NC1=O (H-C[Ac4c]INNCP[Dab]G-NH2; disulfide 1-6),6.92,–,7.92,–,< 5.00,> 10000,> 830,10,> 830,–,< 5.00,> 10000,–,–
CC[C@H](C)[C@@H]1NC(=O)[C@H](Cc2ccccc2)NC(=O)[C@@H](N)CSSC[C@@H](C(=O)N2CCC[C@H]2C(=O)N[C@@H](CCCN)C(=O)NCC(N)=O)NC(=O)[C@H](CC(N)=O)NC(=O)[C@H](CCC(=O)NO)NC1=O (H-CFIE(NHOH)NCP[Orn]G-NH2; disulfide 1-6),7.15,–,7.92,6.77,< 5.00,> 10000,> 830,5.8,14,–,–,–,–,–
CC[C@H](C)[C@@H]1NC(=O)[C@H](Cc2ccco2)NC(=O)[C@@H](N)CSSC[C@@H](C(=O)N2CCC[C@H]2C(=O)N[C@@H](CCCNC(C)C)C(=O)NCC(N)=O)NC(=O)[C@H](CC(N)=O)NC(=O)[C@H](CC(N)=O)NC1=O (H-C[Ala(2-furyl)]INNCP[Orn(iPr)]G-NH2; disulfide 1-6),5.74,–,7.82,–,–,–,64,120,> 660,–,< 5.00,> 10000,6.01,–
N=C(N)NCCC[C@H](NC(=O)[C@@H]1CCCN1C(=O)[C@@H]1CSSC[C@H](N)C(=O)N[C@@H](Cc2ccccc2)C(=O)N[C@@H](Cc2ccccc2)C(=O)N[C@@H](CCC(N)=O)C(=O)N[C@@H](CC(N)=O)C(=O)N1)C(=O)NCC(N)=O (H-CFFQNCPRG-NH2; disulfide 1-6),7.80,–,9.82,8.85,–,–,–,–,–,10.15,–,–,–,0.0794
CC[C@H](C)[C@@H]1NC(=O)[C@H](Cc2ccccc2)NC(=O)[C@@H](N)CSSC[C@@H](C(=O)N2CCC[C@H]2C(=O)N[C@@H](CCCN)C(=O)NCC(N)=O)NC(=O)[C@H](CC(N)=O)NC(=O)[C@H](CC(=O)NCC(C)O)NC1=O (stereo partly specified) (H-CFID(X2)NCP[Orn]G-NH2; disulfide 1-6),7.55,–,8.28,–,< 5.00,> 10000,> 1900,5.3,> 1900,–,< 5.00,> 10000,–,–
CC[C@H](C)[C@@H]1NC(=O)[C@H](Cc2ccco2)NC(=O)[C@@H](N)CSSC[C@@H](C(=O)N2CCC[C@H]2C(=O)N[C@@H](CCN)C(=O)NCC(N)=O)NC(=O)[C@H](CC(N)=O)NC(=O)[C@H](CCC(N)=O)NC1=O (H-C[Ala(2-furyl)]IQNCP[Dab]G-NH2; disulfide 1-6),6.68,–,8.66,6.48,–,–,47,95,150,–,–,–,6.98,–
CC[C@H](C)[C@@H]1NC(=O)[C@H](Cc2cccs2)NC(=O)[C@@H](N)CSSC[C@@H](C(=O)N2CCC[C@H]2C(=O)N[C@@H](CCN)C(=O)NCC(N)=O)NC(=O)[C@H](CC(N)=O)NC(=O)[C@H](CC(N)=O)NC1=O (H-C[2Thi]INNCP[Dab]G-NH2; disulfide 1-6),6.29,–,7.92,–,< 5.00,> 10000,> 830,42,> 830,–,< 5.00,> 10000,–,–
CC[C@H](C)[C@@H]1NC(=O)[C@H](Cc2ccsc2)NC(=O)[C@@H](N)CSSC[C@@H](C(=O)N2CCC[C@H]2C(=O)N[C@@H](CCCN)C(=O)NCC(N)=O)NC(=O)[C@H](CC(N)=O)NC(=O)[C@H](CC(N)=O)NC1=O (H-C[3Thi]INNCP[Orn]G-NH2; disulfide 1-6),6.46,–,8.14,–,< 5.00,> 10000,> 1300,47,> 1300,–,< 5.00,> 10000,–,–
CC[C@H](C)[C@@H]1NC(=O)[C@H](CC2CCCC2)NC(=O)[C@@H](N)CSSC[C@@H](C(=O)N2CCC[C@H]2C(=O)N[C@@H](CCCN)C(=O)NCC(N)=O)NC(=O)[C@H](CC(N)=O)NC(=O)[C@H](CC(N)=O)NC1=O (H-C[Ala(cPent)]INNCP[Orn]G-NH2; disulfide 1-6),6.92,–,8.11,–,< 5.00,> 10000,> 1200,15,> 1200,–,< 5.00,> 10000,–,–

# Reference: ChEMBL document CHEMBL1817572, “New, potent, selective, and short-acting peptidic V1a receptor agonists” (J Med Chem, 2011)
